# Compound activity (PubChem)
# UHRF1 binding – UHRF1 methylated DNA binding inhibitors, primary screen, counter-screen for MBD2 inhibitor project, biochemical, TR-FRET, human UHRF1, single concentration; UHRF1 binding to methylated oligo; inhibition, % at 4.4 µM; 370,000 tested, 0.75% active; E3 ubiquitin-protein ligase UHRF1 (Homo sapiens), Q96T88; in the data active = inhibition above about 21%;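 note: UHRF1 SRA domain binding a hemimethylated CpG hairpin DNA probe; 0% = median of test compound wells and 100% = reference inhibitor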
# ABHD5-PLIN5 inh – ABHD5-PLIN5 interaction inhibitors, primary screen, cell lysate, split luciferase complementation, luminescence; AID 602281, 2012; inhibition, % at 4 µM; 360,000 tested, 0.78% active; Perilipin-5 (Homo sapiens) + 1-acylglycerol-3-phosphate O-acyltransferase ABHD5 (Homo …; Split G. princeps luciferase complementation, 4 h;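 active = inhibition above the mean inhibition across every tested compound plus 3 SD, cut at about 22% in these data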;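 note: 0% = DMSO only wells and the 100% control is not disclosed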
# MBD2 inh – inhibitors of MBD2 binding to methylated DNA, primary screen, biochemical, TR-FRET, DNA-binding domain, human; Methyl-CpG-binding domain protein 2 (Homo sapiens), Q9UBB5; MBD2 binding to methylated oligonucleotide; inhibition, % at 4.4 µM; 370,000 tested, 0.31% active; AID 686964, 2013; in the data active = inhibition above about 13%
# Target sequence (Q9UBB5 whole entry, looked up, the tested form may be a part): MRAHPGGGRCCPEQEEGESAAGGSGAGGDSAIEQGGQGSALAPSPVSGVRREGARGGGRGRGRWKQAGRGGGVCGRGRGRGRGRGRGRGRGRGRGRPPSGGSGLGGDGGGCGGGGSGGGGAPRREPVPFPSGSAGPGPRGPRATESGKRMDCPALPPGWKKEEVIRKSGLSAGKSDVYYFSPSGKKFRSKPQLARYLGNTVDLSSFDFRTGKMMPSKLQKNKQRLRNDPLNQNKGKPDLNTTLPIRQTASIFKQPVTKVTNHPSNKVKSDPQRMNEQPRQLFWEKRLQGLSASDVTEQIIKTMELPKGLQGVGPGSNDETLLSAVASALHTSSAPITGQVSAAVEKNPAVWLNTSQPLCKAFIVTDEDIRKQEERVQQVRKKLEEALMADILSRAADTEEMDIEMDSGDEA
# RBBP9 inhibitor – human RBBP9 inhibitors, primary screen, biochemical, fluorescence polarization, FP-Rh probe, HTS; inhibition, % at 7.94 µM; 220,000 tested, 0.2% active; AID 1515, 2009; recombinant RBBP9; Serine hydrolase RBBP9 (Homo sapiens), O75884;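 active = inhibition above the campaign mean of all tested compounds plus 3 SD, cut at about 14% in these data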;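 note: plate controls were DMSO wells with RBBP9 for no effect and wells lacking RBBP9 protein for full effect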
# Target sequence (O75884 whole entry, looked up): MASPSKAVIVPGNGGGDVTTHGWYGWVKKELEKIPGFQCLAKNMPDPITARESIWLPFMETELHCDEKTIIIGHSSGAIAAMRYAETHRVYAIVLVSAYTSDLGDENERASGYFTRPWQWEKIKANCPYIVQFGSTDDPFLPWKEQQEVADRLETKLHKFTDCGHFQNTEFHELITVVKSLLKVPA
#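 Controls: DMSO-treated enzyme wells and wells lacking RBBP9 | Material: RBBP9 protein | Technique: Fluorescence polarization | Replication: Single well per compound, no replicates | Buffer or medium: Tris-NaCl-Pluronic buffer, pH 8.0 | Timing: 30 min compound preincubation, 45 min probe labeling, 25 °C | Read-out basis: Percent inhibition from mP, scaled between DMSO and no-protein wells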
# PRMT1 inh – PRMT1 methyltransferase inhibitors, primary screen, biochemical, fluorescence polarization; recombinant PRMT1, activity-based probe fluorescence polarization; 370,000 tested, 1.3% active; inhibition, % at 2.79 µM;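 active = inhibition above about 21% made by adding two undisclosed values, limit read from the data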
# LEDGF integ inh – blockers of LEDGF/p75-dependent integrase strand transfer – biochemical, TR-FRET, high throughput, primary screen; HIV-1 integrase (with human LEDGF/p75); TR-FRET IN-LEDGF/p75 DNA integration, Eu/Cy5; inhibition, % at 3.7 µM; 370,000 tested, 0.64% active;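 active = inhibition above the screen-wide mean plus 3 SD, cut at about 13% in these data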;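 note: signal is the Cy5 over europium emission ratio at 671 and 618 nm; 0% = plate median of compound wells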
# Active calls of the source: *; · = no result shown. Hits are enriched below; roughly 3.1% of the tested compounds scored in any of these assays.
SMILES,UHRF1 binding,ABHD5-PLIN5 inh,MBD2 inh,RBBP9 inhibitor,PRMT1 inh,LEDGF integ inh
Oc1ccc(Cl)cc1N=Cc1sc2ccccc2c1Cl,-3,-5,-9,-8,4,4
COc1ccc(C(=O)Nc2cc(Cl)c(Br)cc2C(=O)O)cc1,0,·,-1,·,-2,1
COc1ccc(N2C(=O)c3n[nH]c(C)c3C2c2ccccc2)cc1 (configuration not stated),0,·,-1,·,-1,1
Nc1ncnc2nc(SCc3ccccc3)[nH]c12,2,4,7,4,-1,1
CC(=O)NC1C(=O)N=C(SCc2ccccc2)NC1=O (configuration not stated),3,-3,3,4,0,-3
CCOC(=O)c1cnc(Cc2ccccc2)[nH]c1=O,-2,9,-2,·,1,1
CCCCn1c(N)c(N(CCC(C)C)C(=O)c2cc(-c3ccco3)nc3ccccc23)c(=O)[nH]c1=O,4,13,7,·,22*,8
COc1ccc(CN2CCC(CNC(=O)NC(C)C)CC2)cc1,4,·,-5,·,-3,2
CCN(CC)S(=O)(=O)c1ccc2c(c1)C(=NO)c1cc(S(=O)(=O)N(CC)CC)ccc1-2,2,10,10,-88,1,1
C(=NN=Cc1c[nH]c2ccccc12)c1c[nH]c2ccccc12,-1,9,-2,·,-1,-1
COc1nc(N)c(S(=O)(=O)c2ccccc2)cc1C#N,23*,-2,0,-9,-2,-4
COc1ccc(N)cc1-n1c(C)ccc1C,-7,4,-12,1,27*,5
COC(=O)c1cc2c(c3c4cc(F)ccc4n(S(=O)(=O)c4cccc(C)c4)c13)C(=O)N(c1ccc(OC)cc1)C2,0,·,-2,·,0,-1
O=C(CN1CCCCCCC1)Nc1cc(Cl)cc(Cl)c1,57*,3,-5,-5,-11,4
COC(=O)c1cc(-c2ccccc2)sc1N,0,-3,4,-3,11,-6
Cc1ccc(-c2c(C(=O)NC3CCCC3)oc(=O)c3ccccc23)cc1,2,·,4,·,-7,6
COc1ccc(NC(=O)N(C)C[C@H]2OCc3cnnn3CCCC(=O)N([C@H](C)CO)C[C@@H]2C)c(OC)c1,1,·,-1,·,4,-6
CCOc1ccc(Oc2c(Cl)cnn(Cc3cccc4ccccc34)c2=O)cc1,2,·,4,·,2,-1
CC[C@@H](C)CN1C(=O)N[C@@H](CCc2ccccc2)C(C(C)=O)=C1C,0,-2,1,·,-2,-3
O=C(c1ccc(Cl)c(Cl)c1)N1CCC(Oc2cccnc2)CC1,6,·,5,·,2,0
COc1ccc(CN(C)CC2CCCN(CCc3ccccc3C)C2)cc1O (configuration not stated),0,2,4,·,0,1
COc1ccc(S(=O)(=O)Nc2ccc(O)c3ccccc23)cc1,-2,2,-4,3,23*,27*
COc1ccc(Nc2cccc3ccccc23)cc1,21*,-17,3,·,6,3
Nc1nc(Cn2nnc(-c3ccccc3Cl)n2)nc(N2CCOCC2)n1,29*,2,0,-6,-3,-1
Cc1ccc2cc(CN(CC3CCCO3)S(=O)(=O)c3ccccc3)c3nnnn3c2c1 (configuration not stated),21*,6,-6,-8,1,-2
SMILES,UHRF1 binding,ABHD5-PLIN5 inh,MBD2 inh,RBBP9 inhibitor,PRMT1 inh,LEDGF integ inh
Cc1ccc(Nc2n[nH]c(=S)s2)cc1F,0,-18,1,·,22*,-4
Fc1ccccc1OCCSc1nnnn1-c1ccccc1,-1,-5,1,13,-2,2
Cc1ccc(C(=O)CCC(=O)N2CCC(C(N)=O)CC2)cc1,29*,1,-2,-6,-4,5
COc1ccc(-n2nc(C(=O)NCc3ccco3)c3c4ccccc4n(C)c3c2=O)cc1,31*,0,-2,-5,3,-4
CC1=NN(c2ccccc2)C(=O)C1=Cc1ccccc1,16,-15,5,·,0,12
Cc1ccc(S(=O)(=O)N(CC(=O)NC2CCC(C)CC2)c2cc(C)cc(C)c2)cc1 (configuration not stated),-1,·,-3,·,-3,-1
Cc1ccc(NCc2nc3ccccc3n2C)cc1,-4,4,-3,-4,0,2
O=C(Nc1c(-c2ccccc2)nc2ncccn12)C1CC1,0,·,2,·,2,2
CC1=C(C(=O)N(C)C)CC(CC(=O)NCCN2CCOCC2)C(=O)N1CCCN1CCCC1=O (configuration not stated),22*,-1,7,·,-1,1
CCC(CC)C(=O)Nc1c2c(nn1-c1ccc(OC)cc1)CS(=O)C2 (configuration not stated),39*,3,-3,-7,-1,0
O=C(OC12CCCN(C1)/C(=C/c1ccc(Cl)cc1)C2)C1CCCC1 (configuration not stated),-1,·,2,·,-2,-2
OC(CC#CCN1CCCC1)(c1ccccc1)c1ccccc1,22*,0,-2,-8,-5,4
Cc1ccc(-c2cc(-c3nnc(SCC(=O)Nc4nccs4)n3N)[nH]n2)cc1,2,·,1,·,-1,1
COC(=O)c1ccc(CCc2cc(O)ccc2O)cc1,·,42*,·,·,·,·
COc1ccc(Cl)cc1NC(=S)N1CCN(c2ccccn2)CC1,0,-3,-1,-1,0,2
CCC[C@H]1[C@@H](OC(=O)NC(CC)CC)CC[C@@]23CCCN2C(=O)CCC[C@@H]13,78*,·,4,·,-2,-1
CC1(C(=O)Nc2cccc(C#N)c2)CCN1C(=O)C/C=C/c1ccccc1 (configuration not stated),24*,0,-8,·,-1,1
C#CCOCCOCCOCCNc1nc(N2CCN(C(=O)[C@H](Cc3cc4ccccc4[nH]3)n3cc([C@@H](N)CC(C)C)nn3)CC2)nc(N2CCN(C(=O)[C@H](Cc3cc4ccccc4[nH]3)n3cc([C@@H](N)CC(C)C)nn3)CC2)n1,·,51*,·,2,·,·
